High-throughput results as filed in PubChem.
Only some compounds are listed: those with a hit (about 6.6% of all), similar ones and a draw of the others.
Ecoli tolC – growth inhibitors of E. coli tolC mutant, primary screen, strain BW25113 ΔtolC::kan, 384-well. 65,000 tested, 2.2% active. OD615. growth inhibition, % at 10 µM (by protocol);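 active means growth inhibition at or above a cutoff equal to the mean over every tested compound plus 3 SD, cut at about 60% in these data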;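 further: growth measured after 20 h incubation at 37 °C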
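System: E. coli ΔtolC::kan strain BW25113; Buffer or medium: LB broth supplemented with 50 µg/mL kanamycin; Compound: 10 µM final, single dose; Incubation: bacterial growth with compound for 20 h at 37 °C; Signal: A615 absorbance measurement; Evaluation: growth inhibition in percent.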
E coli WT exp – growth inhibitors of wild-type E. coli, primary screen, strain BW25113, expanded library, OD600 | OD600 absorbance | growth inhibition, % at 100 µM | 98,000 tested, 0.15% active;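 active means growth inhibition above about 50% at one test dose, limit read from the data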;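 further: growth measured after 20 h incubation at 37 °C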
PostGolgi yeast – phenotypic screen on post-Golgi transport, primary screen; post-Golgi transport phenotypic cell assay; inhibition, % at 10 µM; 98,000 tested, 0.9% active;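 further: yeast cells grown in 1536-well plates; yeast grown about 18 h at 30C before absorbance read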
PostGolgi ctrl – growth inhibition of yeast control strain, primary screen, counter-screen for post-Golgi transport modulator project | inhibition, % at 10 µM | efflux-deficient yeast background strain, growth absorbance A615, 16 h | 98,000 tested, 5% active
Her2 expr inh – inhibitors of Her2 protein expression, primary screen, SKBR-3 cells, AlphaScreen, 66K library | SKBR-3 HER2 protein level, 18-24 h; active compounds read low | HER2 level % of control, % at 10 µM | 65,000 tested, 0.69% active | AID 645, 2007;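 active means HER2 level under 5% of the carrier-only control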;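 further: lower value means stronger loss of Her2 protein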
Target sequence (P04626 whole entry, looked up): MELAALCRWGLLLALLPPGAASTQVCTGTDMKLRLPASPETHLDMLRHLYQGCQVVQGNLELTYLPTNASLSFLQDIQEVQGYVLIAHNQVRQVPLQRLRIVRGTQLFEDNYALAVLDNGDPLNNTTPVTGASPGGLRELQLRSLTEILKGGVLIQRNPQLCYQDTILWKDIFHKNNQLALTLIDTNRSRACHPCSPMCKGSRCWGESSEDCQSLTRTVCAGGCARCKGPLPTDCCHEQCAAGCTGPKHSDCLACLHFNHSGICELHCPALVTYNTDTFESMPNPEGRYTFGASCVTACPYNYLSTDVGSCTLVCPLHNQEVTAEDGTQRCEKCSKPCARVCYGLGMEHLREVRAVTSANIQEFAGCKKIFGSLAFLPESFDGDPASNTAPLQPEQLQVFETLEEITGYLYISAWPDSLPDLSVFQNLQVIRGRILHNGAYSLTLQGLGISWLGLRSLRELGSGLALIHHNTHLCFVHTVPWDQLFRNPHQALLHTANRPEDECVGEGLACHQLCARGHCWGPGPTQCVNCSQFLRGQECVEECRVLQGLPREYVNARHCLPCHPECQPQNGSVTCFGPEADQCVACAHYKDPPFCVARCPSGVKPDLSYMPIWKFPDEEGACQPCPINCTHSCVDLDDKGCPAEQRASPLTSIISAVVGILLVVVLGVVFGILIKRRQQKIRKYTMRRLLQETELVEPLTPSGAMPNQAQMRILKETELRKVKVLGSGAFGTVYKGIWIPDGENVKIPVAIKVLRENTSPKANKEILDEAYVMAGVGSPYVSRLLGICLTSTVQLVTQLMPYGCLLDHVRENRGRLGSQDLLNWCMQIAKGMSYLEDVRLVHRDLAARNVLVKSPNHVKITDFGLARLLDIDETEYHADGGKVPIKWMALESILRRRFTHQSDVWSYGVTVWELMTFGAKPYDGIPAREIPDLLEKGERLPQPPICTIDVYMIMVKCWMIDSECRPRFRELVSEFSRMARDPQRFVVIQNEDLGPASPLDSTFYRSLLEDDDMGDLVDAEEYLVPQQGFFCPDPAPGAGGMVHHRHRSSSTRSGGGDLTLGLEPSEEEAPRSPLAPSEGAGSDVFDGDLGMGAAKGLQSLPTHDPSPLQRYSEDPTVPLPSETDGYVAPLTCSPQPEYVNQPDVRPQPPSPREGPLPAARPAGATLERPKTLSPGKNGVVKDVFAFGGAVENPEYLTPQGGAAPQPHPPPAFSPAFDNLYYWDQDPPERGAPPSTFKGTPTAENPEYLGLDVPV
Of the large screens only hits and unclear results are named; the others gave an inactive call. Unless noted, no stated cut-off is given here; in the data, active means inhibition above about 30%; inactive means the rest.

COc1ccc(O)c(-c2c(-c3ccc(Cl)cc3)n[nH]c2C)c1	none
O=C(N/N=C/c1cccc(Cl)c1Cl)Nc1ccccc1	PostGolgi ctrl 36 (no result: Ecoli tolC, Her2 expr inh)
COc1cc2cc(C(c3nnnn3C3CCCCC3)N(C)C3CCCCC3)c(=O)[nH]c2cc1OC (configuration not stated)	Ecoli tolC 75
C=CCNS(=O)(=O)c1ccc(OCC(=O)OC)cc1	none
CC1Cc2ccccc2N1C(=O)CSc1nc2c(c(=O)n(C)c(=O)n2C)n1Cc1ccccc1 (configuration not stated)	none
FC(F)(F)c1ccc(-n2ccnc2)nc1	none
O=c1[nH]c(NCc2ccco2)nnc1Cc1ccccc1Cl	none
O=[N+]([O-])c1nn(-c2ccc3c(c2)OCCO3)n(O)c1=Nc1ccc(Cl)cc1	PostGolgi yeast 40, PostGolgi ctrl 57 (no result: Ecoli tolC, Her2 expr inh)
COCCn1nnnc1C(C(C)C)N1CCOCC1 (configuration not stated)	PostGolgi ctrl 40
Cc1c(C(=O)NCc2cccnc2)oc2ccc(S(=O)(=O)N3CCCCCC3)cc12	PostGolgi ctrl 41.6
COCCNC(=O)c1cn(C)c2ccc(S(=O)(=O)N(C)C3CCCCC3)cc2c1=O	PostGolgi ctrl 30.5
O=C(Nc1cc(S(=O)(=O)N2CCOCC2)ccc1Cl)C(=O)c1c(-c2ccccc2)cc2ccccn12	PostGolgi yeast 93, PostGolgi ctrl 100 (no result: Ecoli tolC, Her2 expr inh)
CCCCS(=O)(=O)Nc1ccc(Cc2ccncc2)cc1	none (no result: Her2 expr inh)
CC1CCN(C2CCN(S(=O)(=O)c3ccc(F)cc3)CC2)CC1	PostGolgi ctrl 30.9 (no result: Ecoli tolC, Her2 expr inh)
CCOC(=O)CN1C(=O)c2ccccc2C1=O	none
Cc1ccc(OCC(O)CN2CCN(c3ccccc3)CC2)cc1 (configuration not stated)	none
COc1ccc(Cl)c(Cn2c(NCc3ccco3)nc3c2c(=O)n(C)c(=O)n3C)c1	Her2 expr inh -26
COc1ccc(C2CC2/C(=N/OC(=O)c2cccs2)c2ccccc2)cc1 (configuration not stated)	PostGolgi ctrl 40.2 (no result: Ecoli tolC, Her2 expr inh)
CC1=CC(=C2C(=O)c3ccccc3C2=O)C=C(C)N1Cc1ccco1	PostGolgi ctrl 37
Cc1ccc(C(C)C)c(OCCCN2CC(C)OC(C)C2)c1 (configuration not stated)	PostGolgi yeast 82.7
COc1ccccc1C(CC(=O)Nc1nccs1)c1ccco1 (configuration not stated)	Her2 expr inh -17
CC(C)C1C(c2ccccc2)N(C)C(c2ccccc2)CC1(O)c1ccccc1 (configuration not stated)	PostGolgi ctrl 33.2 (no result: Ecoli tolC, Her2 expr inh)
COc1cc(-c2nnc(SCC3(c4ccc(Br)cc4)OCCO3)o2)cc(OC)c1OC	none (no result: Ecoli tolC, Her2 expr inh)
CCOC(=O)c1c(-c2ccccc2)nnn1-c1nc(OCC)nc(N2CCCCC2)n1	Ecoli tolC 75.4
CCCCOc1cc(C)nc(NCc2ccccc2)n1	Ecoli tolC 67, PostGolgi ctrl 38
COc1ccc(N2CCN(c3nc4c(c(=O)[nH]c(=O)n4C)n3Cc3ccccc3Cl)CC2)cc1	none (no result: E coli WT exp, PostGolgi yeast, PostGolgi ctrl)
Clc1ccc2ncc(-c3nnnn3-c3ccccc3)c(-c3ccccc3)c2c1	PostGolgi ctrl 36 (no result: Ecoli tolC, Her2 expr inh)
N#Cc1cc2c(nc1SCc1cccnc1)CCCCC2	PostGolgi yeast 43.5, PostGolgi ctrl 62.6
O=C(NCc1ccco1)c1cccc(NC(=O)c2ccccc2)c1	none
Fc1ccc(-c2cc3nc4c(c(N5CCOCC5)n3n2)CCCC4)cc1	PostGolgi ctrl 57.1
Cc1cccc(NC(=O)C2CCCN2C(=O)OCC(C)C)c1C (configuration not stated)	PostGolgi ctrl 35
COCCn1nnnc1SCC(=O)N1CCCCC1	PostGolgi ctrl 30
O=C(CSc1nnc(Cc2ccccc2)n1-c1ccc(Cl)cc1)N1CCOCC1	none
CO/N=C(/CS(=O)(=O)c1ccc(C)cc1)c1ccc(OC)cc1	none (no result: Ecoli tolC, Her2 expr inh)
CC(C)(C)OC(=O)NCCc1nnc(SCc2ccccc2Cl)o1	none
COc1ccc(C=NCCCN2CCOCC2)cc1	none
O=c1oc(-c2cccc(S(=O)(=O)N3CCOCC3)c2)nc2ccccc12	none
Cn1nnnc1SCCNCc1ccncc1	none
O=C(NCCCn1ccnc1)Nc1cccc(Cl)c1	PostGolgi ctrl 35.7
Cc1ccc(CN2CC(C(=O)Nc3ccc(S(=O)(=O)Nc4cc(C)nc(C)n4)cc3)CC2=O)cc1 (configuration not stated)	PostGolgi ctrl 33
O=C(CN1CCN(c2ncc(C(F)(F)F)cc2Cl)CC1)N1CCN(c2ncc(C(F)(F)F)cc2Cl)CC1	PostGolgi ctrl 30 (no result: Ecoli tolC, Her2 expr inh)
CC12CCC(C(=O)N3CCc4ccccc43)(CC1=O)C2(C)C (configuration not stated)	none
Cc1nc2sccn2c1-c1nc(-c2cc3ccccc3o2)cs1	PostGolgi ctrl 34.3
c1ccc(Cn2nnc3c(N4CCCC4)ncnc32)cc1	none
CC(C)(C)OC(=O)NCCc1nnc(S(=O)(=O)Cc2ccc(Cl)cc2Cl)o1	Her2 expr inh -16
COc1ccc(-c2c(C)nn(Cc3ccccc3)c2N)cc1	PostGolgi ctrl 42 (no result: Ecoli tolC, Her2 expr inh)
CCOC(=O)N/N=C/c1ccc(F)cc1	none (no result: Ecoli tolC, Her2 expr inh)
CC1(C(=O)NC23CC4CC(CC(C4)C2)C3)CC1(Cl)Cl (configuration not stated)	PostGolgi ctrl 34 (no result: Ecoli tolC, Her2 expr inh)
c1cncc(-c2nc(NCc3ccco3)c3ccccc3n2)c1	PostGolgi ctrl 57.0
CCOc1ccc2sc(NS(=O)(=O)c3ccc(OC)c(OC)c3)nc2c1	none
COc1ccc(-c2nnc(SCC(=O)NCc3cccs3)n2C(C)C)cc1	none (no result: Ecoli tolC, Her2 expr inh)
COc1ccc(CCN2C(=O)C3CC(C)=C(C)CC3C2=O)cc1OC (configuration not stated)	none (no result: Ecoli tolC, Her2 expr inh)
Cc1ccc(S(=O)(=O)NCC(c2cccnc2)N(C)C)cc1 (configuration not stated)	none
COC(=O)C1CSC(C(=O)OC)N1C(=O)Nc1c(C)cccc1C (configuration not stated)	PostGolgi ctrl 38 (no result: Ecoli tolC, Her2 expr inh)
Cc1cc(NC(=O)CSc2nc(C3CC3)nc3sc(C)c(C)c23)no1	none (no result: Ecoli tolC, Her2 expr inh)
CCC(=O)N1CCN(c2cc3c(cc2F)c(=O)c(C(=O)O)cn3CC)CC1	Ecoli tolC 100 (no result: E coli WT exp, PostGolgi yeast, PostGolgi ctrl)
Cc1onc(-c2c(F)cccc2Cl)c1C(=O)NC1=NCCS1	none
CCOC(=O)CNc1nnc(SCC(=O)OCC)[nH]c1=O	none
COCCNC(=O)C1=C(N)C(C(=O)Nc2ccc(C)c(S(=O)(=O)N3CCCCC3)c2)SC1=Nc1ccc(C)cc1C (configuration not stated)	none (no result: Ecoli tolC, Her2 expr inh)
COCCOc1ccc(C(F)(F)F)cc1Nc1nc2ccccc2o1	PostGolgi ctrl 54
CCN(Cc1cc2ccccc2[nH]c1=O)S(=O)(=O)c1ccccc1	PostGolgi ctrl 30
